Laboratory results: ChEMBL document CHEMBL4402563, “Preclinical Optimization of gp120 Entry Antagonists as anti-HIV-1 Agents with Improved Cytotoxicity and ADME Properties through Rational Design, Synthesis, and Antiviral Evaluation” (J Med Chem, 2020)

What was measured:
[1] = Cytotoxicity against dog Cf2Th-CCR5 cells infected with CD4-dependent pseudovirus HIV1 ADA incubated for 48 hrs by MTS assay
[2] = system: Human immunodeficiency virus 1; experiment: Antiviral activity against HIV1 HXB2 infected in human TZM-bl cells preincubated for 30 min followed by viral infection and measured after 3 days by luciferase based assay; assay type: functional, organism-based; conditions: Human immunodeficiency virus 1, M:B_HXB2R
In short: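 Single-cycle pseudovirus carrying HXB2 Env (CXCR4-tropic), made in HEK293T by co-transfecting an Env-deleted backbone (pSG3Δenv or pNL4-3.Luc.R-E-) with an Env plasmid. TZM-bl cells were seeded at 1 × 10^4/well and grown overnight. Virus was pretreated with graded compound concentrations, then added. Cells were washed and lysed, and IC50 was taken from percent inhibition.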

[3] = system: Human immunodeficiency virus 1; experiment: Antiviral activity against HIV1-3B infected in human H9 cells assessed as inhibition in cell to cell HIV1 transmission to human TZM-bl acceptor cells incubated for 24 hrs by luciferase based assay; assay type: functional, organism-based; conditions: Human immunodeficiency virus 1, 3B
[4] = system: Human immunodeficiency virus 1; experiment: Antiviral activity against HIV1-ADA infected in human MOLT4 cells assessed as inhibition in cell to cell HIV1 transmission to human TZM-bl acceptor cells incubated for 24 hrs by luciferase based assay; assay type: functional, organism-based; conditions: Human immunodeficiency virus 1, 24 h
TZM = experiment: Cytotoxicity against human TZM-bl cells incubated for 3 days by MTS assay; assay type: cell-based; conditions: 72 h
[5] = system: Human immunodeficiency virus 1; experiment: microbe, parasite or virus in culture; conditions: Human immunodeficiency virus 1, subtypeA
[6] = system: Human immunodeficiency virus 1; experiment: microbe, parasite or virus in culture; conditions: Human immunodeficiency virus 1, subtypeA; remark: listed apart in the source

Structure (SMILES)	IC50 [2] [µM]	CC50 (TZM) [µM]	also measured
CC1(C)CC(NC(=O)C(=O)Nc2ccc(Cl)cc2)CC(C)(C)N1	–	–	Activity [1]: Non-Toxic
COc1cnc(-n2cnc(C)n2)c2[nH]cc(C(=O)C(=O)N3CCN(C(=O)c4ccccc4)CC3)c12	< 0.001	–	IC50 [3]: 0.02 µM; IC50 [4]: 0.2 µM
NC[C@@H](NC(=O)c1ccc(-c2ccc(C(F)(F)F)cn2)[nH]1)c1ncc(CO)s1	0.96	> 122	–
CC(C)(N)[C@H](NC(=O)c1ccc(-c2ccc(C(F)(F)F)cn2)[nH]1)c1nc(CO)cs1	0.58	59	–
NC[C@H](NC(=O)c1ccc(-c2ccc(Cl)cn2)[nH]1)c1ncc(CO)s1	2.7	142	–
NC[C@@H](NC(=O)c1ccc(-c2ccc(C(F)(F)F)nc2)[nH]1)c1nc(CO)cs1	12.7	–	–
Cc1cc(-c2ccc(C(F)(F)F)cn2)[nH]c1C(=O)N[C@H](c1ncc(CO)s1)C(C)(C)N	0.43	37.5	–
NC[C@@H](NC(=O)c1ccc(-c2ccc(F)cn2)[nH]1)c1nc(CO)cs1	> 11	–	–
COc1cc(-c2ccc(C(=O)N[C@@H](CN)c3nc(CO)cs3)[nH]2)ccn1	> 11	> 133	–
Cc1cc(-c2ccc(Cl)cn2)[nH]c1C(=O)N[C@@H](CN)c1ncc(CO)s1	2.4	95	–
NC[C@@H](NC(=O)c1ccc(-c2ccc(C(F)(F)F)cn2)[nH]1)c1nc(CO)cs1	0.59	94.3	–
Cc1ccc(-c2ccc(C(=O)N[C@H](CN)c3nc(CO)cs3)[nH]2)nc1	9.6	–	–
NC[C@H](NC(=O)c1ccc(-c2ccc(C(F)(F)F)cn2)[nH]1)c1nc(C(O)CO)cs1 (stereo partly specified)	3.8	> 113	–
NC[C@@H](NC(=O)c1ccc(-c2ccc(C(F)(F)F)cn2)[nH]1)c1nc(CCCO)cs1	2.3	> 114	–
Cc1cc(-c2ccc(C(F)(F)F)cn2)[nH]c1C(=O)N[C@H](CN)c1nc(CO)cs1	–	–	Activity [1]: Non-Toxic
NC[C@H](NC(=O)c1ccc(-c2ccc(Cl)nc2)[nH]1)c1nc(CO)cs1	> 11	> 132	–
Cc1cc(-c2ccc(C(F)(F)F)cn2)[nH]c1C(=O)N[C@@H](c1ncc(CO)s1)C(C)(C)N	0.6	35.3	–
Cc1cc(-c2ccc(C(F)(F)F)cn2)[nH]c1C(=O)N[C@@H](CN)c1nc(CO)cs1	–	85	–
NC[C@@H](NC(=O)c1ccc(-c2ccc(Cl)cn2)[nH]1)c1nc(CO)cs1	5	> 132	–
Cc1cc(-c2ccc(C(F)(F)F)cn2)[nH]c1C(=O)N[C@H](CN)c1ncc(CO)s1	–	92.8	–
NC[C@H](NC(=O)c1ccc(-c2ncc(Cl)cn2)[nH]1)c1nc(CO)cs1	> 15.8	> 66	–
NC[C@H](NC(=O)c1ccc(-c2ccc(C(F)(F)F)cn2)[nH]1)c1ncc(C(O)CO)s1 (stereo partly specified)	5.9	> 113	–
CC(C)(N)[C@H](NC(=O)c1ccc(-c2ccc(C(F)(F)F)cn2)[nH]1)c1ncc(CO)s1	0.5	42.4	–
NC[C@@H](NC(=O)c1ccc(-c2ccc(C(F)(F)F)nn2)[nH]1)c1nc(CO)cs1	> 12	> 73	–
Cc1cc(-c2ccc(Cl)cn2)[nH]c1C(=O)N[C@H](CN)c1ncc(CO)s1	1.2	98.3	–

Structure (SMILES)	IC50 [2] [µM]	CC50 (TZM) [µM]	also measured
CC(C)(N)[C@@H](NC(=O)c1ccc(-c2ccc(C(F)(F)F)cn2)[nH]1)c1nc(CO)cs1	1.7	61	–
NC[C@H](NC(=O)c1ccc(-c2ccc(C(F)(F)F)cn2)[nH]1)c1nccs1	1.2	93.6	–
NC[C@@H](NC(=O)c1ccc(-c2ccc(C(F)(F)F)cn2)[nH]1)c1nc(CCO)cs1	1.7	100	–
NC[C@@H](NC(=O)c1ccc(-c2ccc(C(F)(F)F)cn2)[nH]1)c1nccs1	2	89.3	–
NC[C@@H](NC(=O)c1ccc(-c2ncc(Cl)cn2)[nH]1)c1nc(CO)cs1	> 15.8	–	–
NC[C@H](NC(=O)c1ccc(-c2ccc(F)cn2)[nH]1)c1nc(CO)cs1	> 11	> 138	–
NC[C@@H](NC(=O)c1ccc(-c2ccc(C(F)(F)F)cc2)[nH]1)c1ncc(CO)s1	–	42.4	IC50 [5]: 0.7 µM; IC50 [6]: 0.8 µM
COc1cc(-c2ccc(C(=O)N[C@H](CN)c3nc(CO)cs3)[nH]2)ccn1	> 11	–	–
NC[C@H](NC(=O)c1ccc(-c2ccc(Cl)cn2)[nH]1)c1nc(CO)cs1	1.7	–	–
NC[C@H](NC(=O)c1ccc(-c2ccc(C(F)(F)F)cn2)[nH]1)c1nc(CO)c(CO)s1	> 13	–	–
CC(C)(N)[C@@H](NC(=O)c1ccc(-c2ccc(C(F)(F)F)cn2)[nH]1)c1ncc(CO)s1	0.52	74	–
NC[C@@H](NC(=O)c1ccc(-c2ccc(Cl)cn2)[nH]1)c1ncc(CO)s1	0.85	144	–
Cc1ccc(-c2ccc(C(=O)N[C@@H](CN)c3nc(CO)cs3)[nH]2)nc1	> 11	> 140	–
NC[C@@H](NC(=O)c1ccc(-c2ccc(C(F)(F)F)cn2)[nH]1)c1ncc(C(O)CO)s1 (stereo partly specified)	2.1	–	–
NC[C@H](NC(=O)c1ccc(-c2ccc(C(F)(F)F)cn2)[nH]1)c1nc(CO)cs1	0.3	77.9	–
NC[C@@H](NC(=O)c1ccc(-c2ccc(C(F)(F)F)cn2)[nH]1)c1nc(CO)c(CO)s1	1.8	> 113	–
NC[C@H](NC(=O)c1ccc(-c2ccc(C(F)(F)F)cn2)[nH]1)c1ncc(CO)s1	1.2	–	–
NC[C@H](NC(=O)c1ccc(-c2ccc(C(F)(F)F)cn2)[nH]1)c1nc(CCCO)cs1	0.89	81.2	–
NC[C@H](NC(=O)c1ccc(-c2ccc(C(F)(F)F)nc2)[nH]1)c1nc(CO)cs1	11.9	> 122	–
NC[C@H](NC(=O)c1ccc(-c2ccc(C(F)(F)F)nn2)[nH]1)c1nc(CO)cs1	> 12	–	–
NC[C@H](NC(=O)c1ccc(-c2ccc(C(F)(F)F)cn2)[nH]1)c1nc(CCO)cs1	0.76	91	–
NC[C@@H](NC(=O)c1ccc(-c2ccc(C(F)(F)F)cn2)[nH]1)c1nc(C(O)CO)cs1 (stereo partly specified)	5.2	–	–
NC[C@@H](NC(=O)c1ccc(-c2ccc(Cl)nc2)[nH]1)c1nc(CO)cs1	> 11	–	–
CC(CN)(NC(=O)c1ccc(-c2ccc(C(F)(F)F)cn2)[nH]1)c1nc(CO)cs1 (racemic)	5.1	> 70.5	–
Cc1cc(-c2ccc(C(F)(F)F)cn2)[nH]c1C(=O)NC(C)(CN)c1nc(CO)cs1 (racemic)	2.6	> 68.3	–
